Test results taken from ChEMBL document CHEMBL1123913, “Discovery and anticonvulsant activity of the potent metabolic inhibitor 4-amino-N-(2,6-dimethylphenyl)-3,5-dimethylbenzamide” (1987).
The source made the active and inactive calls. The rule behind the calls is not given here.

How the values were obtained:
Mus musculus [1] = test: Antagonistic activity against MES (Maximal Electroshock)-induced seizures after oral administration to mice; format: functional
Procedure, shortened: (§1)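 Fasted (90 min) mice dosed orally with a range of doses as suspension in 5% acacia/water. Electroshock 40 mA, 0.1 s, ac, via corneal electrodes at the time of peak effect, using at least four doses, 12 mice per dose. ED50 for prevention of tonic-extensor convulsions by Litchfield–Wilcoxon, with 95% confidence limits.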

Mus musculus [2] = test: Plasma concentration was determined after 30 min of oral administration in mice; format: functional, organism-based
Procedure, shortened: (§2)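 Three groups of two mice dosed orally at 1.7, 3.5 or 5.6 mg/kg, suspended in 5% acacia. Blood taken by cardiac puncture under methoxyfluorane into heparin, plasma stored at −30 °C. Parent and N-acetyl metabolite measured by C18 HPLC with absorbance detection against plasma standards of 50–2000 ng/mL. Detection limit 25 ng/mL. Mean ± SEM.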

Mus musculus [3] = test: Plasma concentration was determined after 60 min of oral administration in mice; format: functional, organism-based; procedure, shortened: as §2
Mus musculus [4] = test: Plasma concentration was determined after 120 min of oral administration in mice; format: functional, organism-based; procedure, shortened: as §2
Mus musculus [5] = test: Time taken for peak anticonvulsant effect(TPE) was measured by oral administration to mice; format: functional
Procedure, shortened: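 Fasted mice, four per group, given a range of oral doses in 5% acacia/water. Challenged with corneal electroshock (40 mA, 0.1 s, ac) at 0.5, 1, 2, 3 and 4 h after dosing to find the time of peak anticonvulsant effect.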

Mus musculus [6] = species on record: Mus musculus; test: Ataxia or neurological deficit was measured as horizontal screen test(HS) in mice; format: functional
Procedure, shortened: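 Male CF1 mice (20–25 g), fasted 90 min, given oral doses as suspension in 5% acacia/water, then placed on a 13 cm × 13 cm wire screen. Retested at the time of peak effect with at least four doses and 12 mice per dose. ED50 by Litchfield–Wilcoxon, with 95% confidence limits.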

Mus musculus [7] = test: Ataxia or neurological deficit was measured as horizontal screen test(HS) in mice at a dose of 160 mg/kg; NA means Not active; format: functional, organism-based; set-up: dose 160 mg/kg
Mus musculus [8] = test: Plasma concentration was determined after 240 min of oral administration in mice; format: functional, organism-based; procedure, shortened: as §2
Mus musculus [9] = test: Plasma concentration was determined after 360 min of oral administration in mice; format: functional, organism-based; procedure, shortened: as §2
Mus musculus [10] = test: Ataxia or neurological deficit was measured as horizontal screen test(HS) in mice at the highest dose of 300 mg/kg; NA means Not active; format: functional, organism-based; set-up: dose 300 mg/kg
Mus musculus [11] = test: Effect on Hexobarbitol-Induced sleeping time in mice at a dose of 7.6 mg/kg peroral administration; format: functional; conditions: route oral
Procedure, shortened: (§3)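 Groups of 10 fasted mice dosed orally in 5% acacia/water. Hexobarbital 100 mg/kg ip, solubilized with stoichiometric NaOH, given 1.0 h later. Duration of loss of righting reflex to the nearest minute. Mean ± SEM, percent increase over hexobarbital control, p < 0.05 significance.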

Mus musculus [12] = test: Effect on Hexobarbitol-Induced sleeping time in mice at a dose of 0 mg/kg peroral administration; format: functional; conditions: route oral
Procedure, shortened: (§4)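 Groups of 10 fasted mice dosed orally in 5% acacia/water. Hexobarbital 100 mg/kg ip, solubilized with stoichiometric NaOH, given 0.5 h later. Sleeping time is loss of righting reflex, to the nearest minute. Reported as mean ± SEM and percent increase over hexobarbital control.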

Mus musculus [13] = test: Effect on Hexobarbitol-Induced sleeping time in mice at a dose of 30.4 mg/kg peroral administration; format: functional; conditions: route oral; procedure, shortened: as §3
Mus musculus [14] = test: Effect on Hexobarbitol-Induced sleeping time in mice at a dose of 3.8 mg/kg peroral administration; format: functional; conditions: route oral; procedure, shortened: as §3
Mus musculus [15] = test: Antagonistic activity against MES-induced seizures after oral administration to mice; format: functional; procedure, shortened: as §1
Mus musculus [16] = test: Effect on Hexobarbitol-Induced sleeping time in mice at a dose of 15.2 mg/kg peroral administration; format: functional; conditions: route oral; procedure, shortened: as §3
Mus musculus [17] = test: Effect on Hexobarbitol-Induced sleeping time in mice at a dose of 1.6 mg/kg peroral administration; format: functional; conditions: route oral; procedure, shortened: as §4
Mus musculus [18] = test: Effect on Hexobarbitol-Induced sleeping time in mice at a dose of 12.8 mg/kg peroral administration; format: functional; conditions: route oral; procedure, shortened: as §4
Mus musculus [19] = test: Effect on Hexobarbitol-Induced sleeping time in mice at a dose of 6.4 mg/kg peroral administration; format: functional; conditions: route oral; procedure, shortened: as §4
[20] = Protective index (HS ED50/MES ED50) after oral administration in mice; format: functional
Procedure, shortened: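 Ratio of the horizontal-screen ED50 to the MES ED50. Both come from oral dosing of fasted mice in 5% acacia/water at the time of peak effect and are calculated by Litchfield–Wilcoxon.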

Mus musculus [21] = test: Effect on Hexobarbitol-Induced sleeping time in mice at a dose of 3.2 mg/kg peroral administration; format: functional; conditions: route oral; procedure, shortened: as §4
Mus musculus [22] = test: Antagonistic activity against MES(Maximal Electroshock)-induced seizures after oral administration to mice; format: functional; procedure, shortened: as §1

Row | SMILES | ED50 (Mus musculus [1]) | Concentration (Mus musculus [2]) | Concentration (Mus musculus [3]) | Concentration (Mus musculus [4]) | TPE (Mus musculus [5]) | ED50 (Mus musculus [6]) | other results
1 | CC(=O)Nc1ccc(C(=O)Nc2c(C)cccc2C)cc1C | 4.5 mg/kg | 79 ng/mL | 97 ng/mL | 91 ng/mL | 1 h | 56 mg/kg | –
2 | CC(=O)Nc1c(C)cc(C(=O)Nc2c(C)cccc2C)cc1C | 170 mg/kg | – | – | – | 2 h | – | ED50 (Mus musculus [7]): inactive
3 | CC(=O)Nc1ccc(C(=O)Nc2c(C)cccc2C)cc1 | 3.8 mg/kg | 412 ng/mL | 587 ng/mL | 545 ng/mL | 2 h | – | Concentration (Mus musculus [8]): 425 ng/mL; Concentration (Mus musculus [9]): 225 ng/mL; ED50 (Mus musculus [10]): inactive
4 | Cc1cc(C(=O)Nc2c(C)cccc2C)ccc1N | – | – | – | – | 1 h | 84 mg/kg | Sleeping time (Mus musculus [11]): 97.9 min; Sleeping time (Mus musculus [12]): 66.4 min; Sleeping time (Mus musculus [13]): 133.8 min; Sleeping time (Mus musculus [14]): 85.6 min; ED50 (Mus musculus [15]): 3.5 mg/kg; Sleeping time (Mus musculus [16]): 85.5 min
5 | Cc1cccc(C)c1NC(=O)c1ccc(N)cc1 [AMELTOLIDE] | 1.7 mg/kg | 1090 ng/mL | 893 ng/mL | 656 ng/mL | 0.5 h | 23 mg/kg | Sleeping time (Mus musculus [17]): 67.9 min; Sleeping time (Mus musculus [12]): 59.6 min; Sleeping time (Mus musculus [18]): 76.4 min; Concentration (Mus musculus [8]): 394 ng/mL; Sleeping time (Mus musculus [19]): 75 min; PI [20]: 13; Sleeping time (Mus musculus [21]): 69.3 min; Concentration (Mus musculus [9]): 299 ng/mL
6 | O=C1NC(=O)C(c2ccccc2)(c2ccccc2)N1 [PHENYTOIN] | 9.4 mg/kg | – | – | – | 1 h | 210 mg/kg | –
7 | Cc1cc(C(=O)Nc2c(C)cccc2C)cc(C)c1N | – | 1480 ng/mL | 1160 ng/mL | 1060 ng/mL | 1 h | 64 mg/kg | ED50 (Mus musculus [22]): 5.6 mg/kg
